The values below come from ChEMBL document CHEMBL1154353, “Stereoselective behavior of the functional diltiazem analogue 1-[(4-chlorophenyl)sulfonyl]-2-(2-thienyl)pyrrolidine, a new L-type calcium channel blocker” (J Med Chem, 2009).

Series [1] deals with Aorta. Nature of the series: Vasorelaxant activity in 80 mM K+-depolarized guinea pig thoracic aortic strip assessed as inhibition of calcium-induced contraction at 100 uM. The class given is functional, Cavia porcellus. The essentials: (§1)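 Helicoidal guinea pig aortic strips in PSS at 35 °C, contracted with 80 mM KCl (equimolar substitution for Na+), plateau reached in about 45 min. Cumulative concentrations 0.1-500 μM in DMSO vehicle. Reported as % inhibition of contraction. IC50 by Probit analysis from log concentration-response curves (n = 6-8), not calculated when maximum effect was <50%.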

Series [2] concerns Ileum. Kind of series: Muscle relaxant activity in 80 mM K+-depolarized guinea pig ileum longitudinal smooth muscle assessed as inhibition of calcium-induced contraction. The class given is functional, tissue-based. Particulars: Cavia porcellus. The method, boiled down:
(§2)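 Guinea pig ileum longitudinal smooth muscle, 2 cm segments under 300-400 mg resting tension. Isometric recording in PSS, washed every 20 min for 1 h, then depolarized with 80 mM K+. Compounds added cumulatively in DMSO. Reported as % inhibition of calcium-induced contraction. IC50 from log concentration-response curves by Probit analysis.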

The nature of series [3]: Negative inotropic activity in guinea pig left atrium assessed as decrease in atrial tension. Format: functional, tissue-based. Particulars: Cavia porcellus, Cardiac atrium. The method, boiled down: (§3)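 Isolated guinea pig left atria paced at 1 Hz (0.6-0.8 ms pulses, about 50% threshold voltage) in PSS at 35 °C, pH 7.4, gassed 95% O2-5% CO2. Isometric tension recorded after 45-60 min stabilization. Cumulative concentrations 0.1-100 μM, DMSO ≤0.3%. Reported as % decrease in developed tension vs control (n = 4-6). EC50 by Probit analysis (n = 6-8), not calculated when maximum effect was <50%.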

The subject of series [4] is Ileum. Kind of series: Muscle relaxant activity in 80 mM K+-depolarized guinea pig ileum longitudinal smooth muscle assessed as inhibition of calcium-induced contraction at 5 uM. Format: functional, Cavia porcellus. The method, boiled down:
as §2

Series [5] relates to Aorta. Nature of the series: Vasorelaxant activity in 80 mM K+-depolarized guinea pig thoracic aortic strip assessed as inhibition of calcium-induced contraction. Format: functional, tissue-based. Particulars: Cavia porcellus. The method, boiled down:
as §1

A short description of series [6]: Negative chronotropic activity in guinea pig right atrium assessed as decrease in atrial rate at 50 uM relative to control. Format: functional, Cavia porcellus, Cardiac atrium. On the set-up: scale not given: the % may be the effect or the level left. The method, boiled down:
(§4)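 Spontaneously beating guinea pig right atria in PSS at 35 °C, pH 7.4, 95% O2-5% CO2, pretreatment rate 170-195 beats/min. Cumulative concentrations 0.1-100 μM, each added at steady state, DMSO ≤0.3%. Reported as % decrease in atrial rate vs control, n = 6-8.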

Series [7] in a line: Negative inotropic activity in guinea pig left atrium assessed as decrease in atrial tension at 10 uM relative to control. Set-up: scale not given: the % may be the effect or the level left. Format: functional, Cavia porcellus, Cardiac atrium. The essentials:
as §3

Series [8] concerns the target T1, Voltage-gated L-type calcium channel (Rattus norvegicus, UniProt P22002+Q02485+P27732). Nature of the series: Blockade of L-type calcium channel in Wistar rat tail artery smooth muscle cells assessed as inhibition of peak L-type barium current by whole cell patch clamp method.
A short description of series [9]: Negative chronotropic activity in guinea pig right atrium assessed as decrease in atrial rate at 100 uM relative to control. Format: functional, Cavia porcellus, Cardiac atrium. On the set-up: scale not given: the % may be the effect or the level left. The method, boiled down:
as §4

In series [10] the test system is Ileum. Nature of the series: Muscle relaxant activity in 80 mM K+-depolarized guinea pig ileum longitudinal smooth muscle assessed as inhibition of calcium-induced contraction at 10 uM. Format: functional, Cavia porcellus. The method, boiled down:
as §2

Series [11] is described as follows: Negative inotropic activity in guinea pig left atrium assessed as decrease in atrial tension at 100 uM relative to control. Format: functional, Cavia porcellus, Cardiac atrium. On the set-up: scale not given: the % may be the effect or the level left. The method, boiled down: as §3
Series [12] addresses T1, Voltage-gated L-type calcium channel. Kind of series: Displacement of [3H]diltiazem from […] binding site of L-type calcium channel in Wistar rat cardiomyocytes by liquid scintillation counting. Format: cell-based. The essentials: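 Thawed rat cardiomyocytes (200 μg), isolated by collagenase/dispase perfusion and pooled from at least two animals. Incubated with 5 nM [3H]diltiazem and unlabeled ligand (0.1 nM to 100 μM) in 50 mM Tris pH 7.4, 25 °C, 90 min. Reaction stopped by filtration through PEI-soaked GF/B filters, then scintillation counting. Nonspecific binding defined with 100 μM diltiazem. Run in triplicate; sigmoidal fit of % specific binding.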

Series [13] deals with Aorta. Kind of series: Ratio of compound IC50 to diltiazem IC50 for vasorelaxant activity in 80 mM K+-depolarized guinea pig thoracic aortic strip. The class given is functional, Cavia porcellus.
The nature of series [14]: Ratio of diltiazem EC50 to compound EC50 for negative inotropic activity in guinea pig left atrium. Format: functional, Cavia porcellus, Cardiac atrium.

For the molecule `O=S(=O)(c1ccc(Cl)cc1)N1CCC[C@H]1c1cccs1`, the “inhibition (INH)” value in the series on Aorta [1] worked out at 83%; in the series with Ileum [4], 69%. The half-maximal inhibitory concentration (IC50) in the series on Ileum [2] stood at 2060 nM; with Aorta [5] it was 5160 nM; in [8] it was 22200 nM. Moreover, the EC50 in series [3] is 450 nM. Also, the values for the Activity in [6] and in series [7] were 7% and 96%, respectively.
For the molecule `CCO[C@@]1(c2ccc(Br)cc2)SC=C(C)n2c1noc2=O`, the entries for the “inhibition (INH)” value in the series on Aorta [1] and with Ileum [10] were 11% and 3%, respectively. Further, the Activity in series [9] is listed as 16%. The EC50 in series [3] came to 70 nM.
Regarding `O=S(=O)(c1ccc(Cl)cc1)N1CCC[C@@H]1c1cccs1`, the “inhibition (INH)” value in the series with Aorta [1] worked out at 24%; in the series on Ileum [4], 94%. The IC50 came out at 1070 nM in the series with Ileum [2] and 27100 nM in series [8]. Also, the EC50 in series [3] amounted to 230 nM. In addition, the Activity in [6] is reported as 10%; in series [11] it was 98%.
As for `C=CCN(c1ccccc1)S(=O)(=O)c1ccc(Cl)cc1`, the entries for the “inhibition (INH)” value (with Aorta [1]; in the series with Ileum [10]; in series [12]) were 54%, 83% and “Dose-dependent effect”, respectively. The Activity in series [9] stood at 5%. Moreover, the IC50 in the series with Ileum [2] was found to be 4320 nM; in the series with Aorta [5] it was 17700 nM. Further, the “Ratio IC50” value in the series with Aorta [13] stood at 6.8. Further, the “Ratio EC50” value in series [14] is listed as 2.5.
`CSC1=NCCCN1S(=O)(=O)c1ccc(Cl)cc1`: the “inhibition (INH)” value turned out to be 57% in the series with Aorta [1] and 83% in the series on Ileum [10]. Further, the Activity in series [9] was 5%. In addition, in the series on Ileum [2], the IC50 is 14800 nM. The “Ratio IC50” value with Aorta [13] is given as 9.7.
`O=S(=O)(c1ccc(Cl)cc1)N1CCCC1c1cccs1` (racemic): the “inhibition (INH)” value in the series with Aorta [1] is on record as 74%; with Ileum [10] it was 90%; in the series with Ileum [4] it was 90%; in [8] (rat), “Dose-dependent effect”. For the same molecule, the Activity in series [9] and in series [6] was 4% throughout. Also, the IC50 amounted to 1180 nM with Ileum [2] and 23500 nM in series [8]. Moreover, in the series on Aorta [13], the “Ratio IC50” value came to 2.2. Also, the “Ratio EC50” value in series [14] was 2.5.
For `COc1ccc([C@@H]2Sc3ccccc3N(CCN(C)C)C(=O)[C@@H]2OC(C)=O)cc1` [DILTIAZEM], the results for the “inhibition (INH)” value in the series on Aorta [1] and in the series with Ileum [10] were 88% and 98%, respectively. In addition, in series [3], the EC50 was 790 nM. Besides, in the series with Aorta [5], the IC50 came to 2600 nM.
